Laboratory results: ChEMBL document CHEMBL1155029, “Novel amodiaquine congeners as potent antimalarial agents” (Bioorg Med Chem, 2008)

What was measured:
Plasmodium falciparum [1] = test: Relative selectivity against Plasmodium falciparum W2 as IC50 ratio compared to chloroquine; format: functional
Outline: (§1)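 Asynchronous P. falciparum cultures (D-10 or W-2; 1–1.5% parasitaemia, 1% haematocrit) incubated 72 h at 37 °C under 1% O2/5% CO2/94% N2 with serial drug dilutions (water or DMSO, final DMSO <1%). Growth read as pLDH activity at OD650. Chloroquine IC50 divided by compound IC50 within each experiment, ratios averaged.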

[2] = Cytotoxicity against mouse WEHI13 cells by MTT assay; format: cell-based
Outline: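 Murine WEHI clone 13 fibrosarcoma cells in RPMI 1640 with 10% FCS and glutamine, treated with serial compound dilutions 72 h at 37 °C, 5% CO2. MTT added for 3 h, formazan solubilized in SDS/DMF lysing buffer pH 4.7, absorbance 550 nm against 650 nm reference. IC50 is dose giving 50% growth inhibition.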

K562 = test: Cytotoxicity against human K562 cells by MTT assay; format: cell-based
Outline: (§2)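 Human cell lines (SV40-immortalized microvascular endothelial HMEC-1 in MCDB 131 with 10% FCS, EGF, hydrocortisone, glutamine, Hepes; K562 in RPMI 1640 with 10% FCS, glutamine) exposed to serial compound dilutions 72 h at 37 °C, 5% CO2. MTT added 3 h; formazan dissolved in SDS/DMF buffer pH 4.7, read 550 nm (ref 650 nm). IC50 for 50% growth inhibition.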

[3] = Ratio of IC50 for chloroquine-resistant Plasmodium falciparum W2 to IC50 for chloroquine-sensitive Plasmodium falciparum D10; format: functional
Plasmodium falciparum [4] = test: Antimalarial activity against chloroquine-resistant Plasmodium falciparum W2 as LDH activity; format: functional, organism-based
Outline: (§3)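 Asynchronous P. falciparum cultures (1–1.5% parasitaemia, 1% final hematocrit) exposed to serial dilutions for 72 h at 37 °C under 1% O2/5% CO2/94% N2. Compounds dissolved in water or DMSO, diluted in medium (final DMSO <1%). Growth read as pLDH activity (OD650, modified Makler method). IC50 given as mean ± SD of at least three experiments in duplicate.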

[5] = Cytotoxicity against HMEC1 cells by MTT assay; format: cell-based; settings: Homo sapiens, HMEC-1; outline: as §2
Plasmodium falciparum [6] = test: Relative selectivity against Plasmodium falciparum D10 as IC50 ratio compared to chloroquine; format: functional; outline: as §1
Plasmodium falciparum [7] = test: Antimalarial activity against chloroquine-sensitive Plasmodium falciparum D10 as LDH reporter activity; format: functional, organism-based; outline: as §3

SMILES | Ratio IC50 (Plasmodium falciparum [1]) | IC50 [2] [nM] | IC50 (K562) [nM] | Ratio IC50 [3] | IC50 (Plasmodium falciparum [4]) [nM] | IC50 [5] [nM] | Ratio IC50 (Plasmodium falciparum [6]) | IC50 (Plasmodium falciparum [7]) [nM]
Cc1c(CN2CCCC2)cc(-c2ccccc2)n1Nc1ccnc2cc(Cl)ccc12 | 4.2 | 3880 | 2920 | 3.3 | 140 | 12900 | 0.7 | 42.9
Oc1cc(Nc2ccnc3cc(Cl)ccc23)ccc1CNCC12CCCN1CCC2 | 2.2 |  |  | 0.9 | 77 |  | 0.4 | 81.9
Cc1c(CNC(C)(C)C)cc(-c2ccccc2)n1Nc1ccnc2cc(Cl)ccc12 | 0.7 |  |  | 18.5 | 1180 |  | 0.4 | 63.5
Clc1ccc2c(Nc3ccc(CNC[C@@H]4CCCN5CCCC[C@H]45)c(Cl)c3)ccnc2c1 | 28 | 2770 |  | 1.2 | 28.8 | 5520 | 1.8 | 23.6
Cc1cc(CN2CCCC2)c(C)n1Nc1ccnc2cc(Cl)ccc12 | 0.7 |  |  | 4.2 | 336 |  | 0.2 | 80.7
Cc1cc(CNC(C)(C)C)c(C)n1Nc1ccnc2cc(Cl)ccc12 | 0.9 |  |  | 5.3 | 255 |  | 0.3 | 48.6
Cc1c(CNCC[C@@H]2CCCN3CCCC[C@H]23)cc(-c2ccccc2)n1Nc1ccnc2cc(Cl)ccc12 | 0.8 | 7220 | 2610 | 5 | 776 | 14600 | 0.2 | 154
Cc1cc(CNCC23CCCN2CCC3)c(C)n1Nc1ccnc2cc(Cl)ccc12 | 0.5 |  |  | 1.6 | 358 |  | 0.1 | 222
Oc1cc(Nc2ccnc3cc(Cl)ccc23)ccc1CNC[C@@H]1CCCN2CCCC[C@H]12 | 22 | 4430 |  |  | 14.3 | 7940 | 2.8 | 8.5
CCN(CC)Cc1cc(-c2ccccc2)n(Nc2ccnc3cc(Cl)ccc23)c1C | 9.9 | 4380 | 3620 | 1.4 | 59.2 | 16700 | 0.7 | 42.7
CCN(CC)Cc1ccc(Nc2ccnc3cc(Cl)ccc23)cc1O [ISOQUINE] | 17.6 |  |  | 1.3 | 30.2 |  | 1.3 | 23.7
CCN(CC)Cc1cc(C)n(Nc2ccnc3cc(Cl)ccc23)c1C | 1.2 |  |  | 2.8 | 193 |  | 0.2 | 69
Oc1cc(Nc2ccnc3cc(Cl)ccc23)ccc1CNCCC12CCCN1CCC2 | 2.1 | 12200 |  | 1.7 | 153 |  | 0.3 | 90.3
CCN(CC)CCCC(C)Nc1ccnc2cc(Cl)ccc12 (stereo not given) [CHLOROQUINE] |  | > 38000 | 29000 |  |  | > 32000 |  | 
Cc1c(CN2CCCC2)cc(-c2ccc(Cl)cc2)n1Nc1ccnc2cc(Cl)ccc12 | 15.8 | 2060 |  | 1.6 | 49.6 | 7180 | 0.8 | 30.7
CCN(CC)Cc1cc(-c2ccc(Cl)cc2)n(Nc2ccnc3cc(Cl)ccc23)c1C | 18.5 | 1450 |  | 1.6 | 42.5 | 5810 | 0.9 | 26.1
Cc1c(CNC[C@@H]2CCCN3CCCC[C@H]23)cc(-c2ccccc2)n1Nc1ccnc2cc(Cl)ccc12 | 1.1 | 7440 | 1680 | 14.1 | 515 | 13500 | 0.8 | 36.5
Cc1cc(CNC[C@@H]2CCCN3CCCC[C@H]23)c(C)n1Nc1ccnc2cc(Cl)ccc12 | 3.1 | 5510 |  | 0.8 | 53.4 | 5400 | 0.4 | 70.7
